Consider two compounds from ChEMBL document CHEMBL4477254, “Synthesis and biological evaluation of some novel triazole hybrids of curcumin mimics and their selective anticancer activity against breast and prostate cancer cell lines” (Bioorg Med Chem Lett, 2016).

The test system of series [1] is PC-3. In words: Cell cycle arrest in human PC3 cells assessed as accumulation at G0/G1 phase at 4.8 uM after 24 hrs by propidium iodide staining based flow cytometry (reference value: 72.73%). Type of series: functional. Summed up: (§1)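 Cells treated 24 h with test compound, MCF-7 at various concentrations and PC-3 at various concentrations; cells harvested, stained with propidium iodide and acquired by flow cytometry for cell cycle phase distribution.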

The subject of series [2] is PC-3. Description: Cell cycle arrest in human PC3 cells assessed as accumulation at G2/M phase at 4.8 uM after 24 hrs by propidium iodide staining based flow cytometry (reference value: 2.25%). It is filed as functional. An outline of the steps: as §1
Series [3] relates to PC-3. In words: Cell cycle arrest in human PC3 cells assessed as accumulation at G0/G1 phase at 8.8 uM after 24 hrs by propidium iodide staining based flow cytometry (reference value: 72.73%). It is filed as functional. An outline of the steps: as §1
For series [4], the system named is PC-3. Description: Cell cycle arrest in human PC3 cells assessed as accumulation at S phase at 8.8 uM after 24 hrs by propidium iodide staining based flow cytometry (reference value: 25.01%). Type of series: functional. An outline of the steps:
as §1

The test system of series [5] is PC-3. Description: Induction of morphological changes in human PC3 cells assessed as decrease in cell number at 2.4 to 8.8 uM after 24 hrs by phase contrast microscopy. It is filed as functional, cell-based. An outline of the steps:
(§2)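 Cells were exposed to a range of concentrations for 24 h. Cell number and morphology, including detachment from the surface, were assessed by phase-contrast microscopy at 10X magnification.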

The test system of series [6] is PC-3. Description: Induction of morphological changes in human PC3 cells at 2.4 to 8.8 uM after 24 hrs by phase contrast microscopy. It is filed as functional, cell-based. An outline of the steps: as §2
Series [7] has as its system PC-3. In words: Induction of morphological changes in human PC3 cells assessed as cell detachment at >8.8 uM after 24 hrs by phase contrast microscopy. Type of series: functional, cell-based. Summed up:
as §2

For series [8], the system named is PC-3. In words: Induction of apoptosis in human PC3 cells assessed as necrotic cells at 4.8 uM after 24 hrs by annexin V-FITC/propidium iodide staining based flow cytometry (reference value: 2.52%). Type of series: functional. An outline of the steps: (§3)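 MCF-7 cells exposed to 3, 6 or 9 μM and PC-3 cells to 4.8 or 8.8 μM for 24 h, then harvested and dual-stained with Annexin V-FITC/PI and read by flow cytometry. Gates: live AnnexinV⁻/PI⁻, early apoptotic AnnexinV⁺/PI⁻, necrotic AnnexinV⁻/PI⁺.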

Series [9] has as its system PC-3. Description: Induction of mitochondrial membrane depolarization in human PC3 cells at 4.8 uM after 24 hrs by JC-1 staining based flow cytometry (reference value: 4.51%). Type of series: functional.
Series [10] has as its system PC-3. In words: Decrease in Bcl-2 expression in human PC3 cells at 4.8 to 8.8 uM after 24 hrs by Western blot analysis. Type of series: functional, cell-based. Summed up: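 MCF-7 or PC-3 cells treated with compound for 24 h, harvested; PCNA, Bax and Bcl-2 protein expression checked by Western blotting.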
For series [11], the target named is T1, Serine/threonine-protein kinase AKT (Homo sapiens) (UniProt P31751+Q9Y243+P31749). Description: Inhibition of Akt phosphorylation at […] in human PC3 cells at 8.8 uM after 24 hrs by Western blot analysis. Type of series: cell-based. Summed up:
(§4)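 Protein expression was analysed by Western blotting of cells harvested after 24 h compound treatment.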

A short description of series [12]: Half life in liver microsomes (unknown origin) at 8 ug/ml in presence of NADPH by UPLC analysis. Type of series: ADME, Microsome.
A short description of series [13]: Intrinsic clearance in liver microsomes (unknown origin) assessed per mg of protein at 8 ug/ml in presence of NADPH by UPLC analysis. It is filed as ADME, Microsome.
In series [14] the test system is MCF7. Description: Cell cycle arrest in human MCF7 cells assessed as increase in cells at S phase after 24 hrs by propidium iodide staining based flow cytometry. It is filed as functional. An outline of the steps:
as §1

Series [15] deals with MCF7. In words: Cell cycle arrest in human MCF7 cells assessed as decrease in cells at G0/G1 phase after 24 hrs by propidium iodide staining based flow cytometry. Type of series: functional. Summed up:
as §1

The subject of series [16] is MCF7. Description: Cell cycle arrest in human MCF7 cells assessed as accumulation at G0/G1 phase at 3 uM after 24 hrs by propidium iodide staining based flow cytometry (reference value: 45.67%). Type of series: functional. Summed up:
as §1

The test system of series [17] is MCF7. Description: Cell cycle arrest in human MCF7 cells assessed as accumulation at G0/G1 phase at 9 uM after 24 hrs by propidium iodide staining based flow cytometry (reference value: 45.67%). Type of series: functional. Summed up: as §1
Series [18] deals with MCF7. In words: Cell cycle arrest in human MCF7 cells assessed as accumulation at S phase at 9 uM after 24 hrs by propidium iodide staining based flow cytometry (reference value: 34.03%). Type of series: functional. Summed up:
as §1

The test system of series [19] is MCF7. In words: Induction of apoptosis in human MCF7 cells assessed as viable cells at 6 uM after 24 hrs by annexin V-FITC/propidium iodide staining based flow cytometry (reference value: 82.63%). Type of series: functional. As to conditions: MCF7, 24 h, read-out: Activity. An outline of the steps: as §3
In series [20] the target is T1, Serine/threonine-protein kinase AKT (Homo sapiens). Description: Inhibition of Akt phosphorylation at […] in human MCF7 cells at 9 uM after 24 hrs by Western blot analysis. Type of series: cell-based. An outline of the steps:
as §4

Series [21] can be described thus: Elimination rate constant in liver microsomes (unknown origin) at 5 ug/ml measured up to 60 mins by UPLC analysis. Type of series: ADME, Microsome.
Series [22] can be described thus: Half life in liver microsomes (unknown origin) at 5 ug/ml in presence of NADPH by UPLC analysis. Type of series: ADME, Microsome.

Calls of active or inactive are those of the source. The rule behind the calls is not given here.

T1 sequence (P31749 whole entry, looked up): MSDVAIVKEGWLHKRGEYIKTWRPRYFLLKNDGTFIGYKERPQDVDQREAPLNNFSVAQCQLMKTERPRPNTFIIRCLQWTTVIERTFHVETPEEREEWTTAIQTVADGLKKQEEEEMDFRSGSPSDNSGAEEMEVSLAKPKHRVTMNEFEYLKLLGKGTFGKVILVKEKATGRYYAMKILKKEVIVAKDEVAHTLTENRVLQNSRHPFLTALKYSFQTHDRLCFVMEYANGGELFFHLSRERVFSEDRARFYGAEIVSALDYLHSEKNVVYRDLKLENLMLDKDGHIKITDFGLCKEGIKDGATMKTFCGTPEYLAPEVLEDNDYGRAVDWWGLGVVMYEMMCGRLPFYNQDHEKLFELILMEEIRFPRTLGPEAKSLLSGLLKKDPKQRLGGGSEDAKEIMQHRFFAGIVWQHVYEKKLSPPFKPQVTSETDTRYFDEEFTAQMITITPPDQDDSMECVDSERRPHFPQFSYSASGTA
T1 sequence (P31751 whole entry, looked up): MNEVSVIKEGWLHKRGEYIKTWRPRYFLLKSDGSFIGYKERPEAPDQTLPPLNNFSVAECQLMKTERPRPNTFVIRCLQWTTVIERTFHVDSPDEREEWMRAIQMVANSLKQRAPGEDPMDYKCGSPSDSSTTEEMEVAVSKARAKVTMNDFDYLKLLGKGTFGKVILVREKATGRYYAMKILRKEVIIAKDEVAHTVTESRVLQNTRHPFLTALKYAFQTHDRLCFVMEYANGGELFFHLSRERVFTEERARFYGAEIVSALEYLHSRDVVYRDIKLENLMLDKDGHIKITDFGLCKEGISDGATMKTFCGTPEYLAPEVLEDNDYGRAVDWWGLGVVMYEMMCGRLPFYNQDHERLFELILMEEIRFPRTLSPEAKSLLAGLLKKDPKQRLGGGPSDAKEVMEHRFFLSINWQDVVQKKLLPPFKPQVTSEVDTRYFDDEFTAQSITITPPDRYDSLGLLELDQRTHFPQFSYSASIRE
T1 sequence (Q9Y243 whole entry, looked up): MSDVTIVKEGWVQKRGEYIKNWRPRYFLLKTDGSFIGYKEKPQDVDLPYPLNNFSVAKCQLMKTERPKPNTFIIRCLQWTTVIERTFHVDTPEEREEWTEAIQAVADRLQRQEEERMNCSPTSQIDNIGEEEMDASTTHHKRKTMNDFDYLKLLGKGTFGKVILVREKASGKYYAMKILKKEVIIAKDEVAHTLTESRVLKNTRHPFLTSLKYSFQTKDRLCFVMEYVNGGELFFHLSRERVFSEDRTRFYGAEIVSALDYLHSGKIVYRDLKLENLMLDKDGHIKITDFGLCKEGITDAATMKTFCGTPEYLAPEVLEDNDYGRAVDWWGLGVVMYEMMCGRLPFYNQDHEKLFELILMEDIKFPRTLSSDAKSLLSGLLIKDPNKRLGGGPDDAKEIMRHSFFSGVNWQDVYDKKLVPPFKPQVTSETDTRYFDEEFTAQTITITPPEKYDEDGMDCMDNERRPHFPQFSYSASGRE

As to `Cc1ccc(/C=C2\CN(Cc3cn(Cc4ccccc4F)nn3)C/C(=C\c3ccc(C)cc3)C2=O)cc1`, the Activity was determined as 70.62% in series [1]; 8.36% in series [2]; 67.5% in [3]; 23.61% in [4]; 0.91% in series [8]; 29.85% in series [9]. The result in series [5], in series [6], in series [7] and in [10] was Active. The compound further had an inhibition in series [11] of 100%. In addition, the half-life at 8 ug/ml in series [12] turned out to be 15.9 min. Moreover, the CLint in series [13] stood at 87 µL/min/mg.

Regarding `O=C1/C(=C/c2ccccc2F)CN(Cc2cn(Cc3ccc(F)cc3)nn2)C/C1=C\c1ccccc1F`, the Activity entry is “Dose-dependent effect” in [14]; “Dose-dependent effect” in series [15]; 38.9% in series [16]; 2.22% in series [17]; 62.67% in series [18]. For the same compound, in series [19], the viability at 6 µM came to 50%. This compound came in with an inhibition in series [20] of 100%. This compound also had a k el at 1 h, 5 ug/ml in series [21] of 0.00147 s⁻¹. Besides, the half-life at 5 ug/ml in series [22] worked out at 7.52 min.
